A selection: hits, their analogues and other compounds. The true share with any hit is near 1.9%.
RanGTP-Impb inh – inhibitors of RanGTP-importin-beta interaction, primary screen, biochemical, FRET, CFP-Ran, YFP-importin-beta, homogeneous. cell-free CFP-Ran/YFP-importin-beta FRET ratio. inhibition, % (concentration not given with the values). 300,000 compounds, 1.1% hits;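 active = more than half of the replicate wells show a fall in the fluorescence ratio signal beyond about 16%, limit read from the data, passing the limit was not always enough; inconclusive = exactly half of the replicate wells pass the set limit; inactive = fewer than half of replicates pass the limit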;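 note: 0% = DMSO wells and 100% = Ran loaded with GDP instead of GTP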
Runt-CBFb FRET – inhibitors of human RUNX1 Runt domain binding to CBFb; Q01196+Q13951; Cerulean-Runt/Venus-CBFb FRET ratio 530/480, 1 h; inhibition, % at 20 µM; 220,000 compounds, 0.46% hits;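 active = inhibition over about 50% at 20 µM in the single-dose screen, limit read from the data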;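 note: 0% = DMSO wells and 100% = excess unlabeled CBFb competitor control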
Target sequence (Q01196 whole entry, looked up, the tested form may be a part): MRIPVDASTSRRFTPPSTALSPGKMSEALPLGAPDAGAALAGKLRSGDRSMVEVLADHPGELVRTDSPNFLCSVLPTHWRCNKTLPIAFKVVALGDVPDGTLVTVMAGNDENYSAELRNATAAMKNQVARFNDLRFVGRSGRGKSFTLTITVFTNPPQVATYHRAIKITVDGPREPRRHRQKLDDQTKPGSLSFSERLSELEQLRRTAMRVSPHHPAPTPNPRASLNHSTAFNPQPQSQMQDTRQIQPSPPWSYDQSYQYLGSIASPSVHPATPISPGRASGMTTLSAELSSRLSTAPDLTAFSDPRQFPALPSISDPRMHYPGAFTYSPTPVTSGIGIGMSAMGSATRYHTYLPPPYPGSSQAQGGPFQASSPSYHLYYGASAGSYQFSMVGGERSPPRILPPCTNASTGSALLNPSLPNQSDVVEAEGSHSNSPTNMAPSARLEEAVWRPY
Target sequence (Q13951 whole entry, looked up, the tested form may be a part): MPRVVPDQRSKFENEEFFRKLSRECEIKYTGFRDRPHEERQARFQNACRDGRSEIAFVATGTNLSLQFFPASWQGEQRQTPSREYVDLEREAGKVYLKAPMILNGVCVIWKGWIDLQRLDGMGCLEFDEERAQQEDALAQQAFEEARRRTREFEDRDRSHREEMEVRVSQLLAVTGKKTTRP
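Reagent – Venus-CBFb binding partner, 100 nM · Assay system – Cerulean-tagged RUNX1 Runt domain (FRET donor) fusion protein · Input – 100 nM per protein · Incubation – two 1 h room-temperature incubations shielded from light · Measured by – FRET fluorescence · Medium – Tris buffer pH 7.5 with salts and BSA · Benchmarks – unlabeled CBFb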
Tb hexokinase – T. brucei hexokinase 1 inhibition; AID 1430; recombinant TbHK1, G6PDH-coupled NADH A340; inhibition, % at 10 µM; 220,000 compounds, 0.11% hits;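 active = inhibition of 50% or more in the single-dose primary screen; inactive = inhibition below 50%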
Runt-SMMHC FRET – blocks binding of human RUNX1 Runt domain to CBFb-SMMHC. Cerulean-Runt/Venus-CBFb-SMMHC FRET ratio 530/480, 1 h. inhibition, % at 20 µM. Q01196+Q13951. 220,000 compounds, 0.74% hits;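 active = mean inhibition across duplicate retests at 20 µM reaching about 50%, limit read from the data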;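 note: 0% = DMSO wells and 100% = wells with excess untagged CBFb-SMMHC; inhibitors lower the FRET ratio by blocking Runt binding to CBFb-SMMHC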
Hck-Nef inh – human Hck-Nef kinase inhibition. 220,000 compounds, 0.68% hits. Recombinant Hck-YEEI plus Nef, Z-Lyte FRET kinase assay. inhibition, % at 20 µM. P08631;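 active = Hck-Nef kinase inhibition above about 50%, limit read from the data; inactive = inhibition below that limit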;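 note: 0% = DMSO with Hck plus Nef and 100% = Hck alone without Nef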
YIC counter – counter-screen: alters YIC FRET probe signal; Purified YIC probe, intramolecular FRET ratio YFP/CFP; IC50, µM; shares compounds with RanGTP-Impb inh; 1,000 compounds, 40% hits;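 active = fitted half-maximal inhibitory concentration no more than tenfold above the top dose tested; inconclusive = flat fit with 30 to 70% activity, or poor fit; inactive = half-maximal concentration beyond tenfold above the top dose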
Numbers without * were called inactive; u = inconclusive; x = no result given.

SMILES | RanGTP-Impb inh | Runt-CBFb FRET | Tb hexokinase | Runt-SMMHC FRET | Hck-Nef inh | YIC counter
COC(=O)c1ccccc1NCc1cc(=O)oc2cc(O)c(O)cc12 | 20.4* | x | x | x | x | 4.53*
CC(=O)NS(=O)(=O)c1ccc(NS(=O)(=O)c2ccc3ccccc3c2)cc1 | 3.4 | x | x | x | x | x
COc1ccc(C(=O)N/N=C/c2c(CO)cnc(C)c2O)cc1 | 21.7* | 3.5 | -16.5 | 88.4* | -8.5 | 1.52*
N#CCCN(C(=O)Nc1ccccc1)c1ccccc1 | 0.9 | 1.1 | -2.3 | -0.6 | 0.8 | x
N#Cc1cc2c(ccc3ccccc32)oc1=O | 38.4* | 84.9* | 2.2 | 87.1 | 20.3 | >26
O=C(NNc1c2ccccc2nc2ccccc12)c1ccc(Cl)cc1 | 20.2* | x | x | x | x | >50
O=C(Nc1nc(-c2ccccn2)cs1)c1cc2ccccc2o1 | -0.4 | 3.2 | -20.4 | -1.7 | 13.7 | x
C/C(=C\C(=O)C(F)(F)F)Nc1ccc(C(F)(F)F)cc1 | 20.4* | 0.5 | 0.1 | 3.2 | 0.6 | >50
CCN(CCCNC(=O)Cn1ncc2c([nH]c3ccc(C)cc32)c1=O)Cc1ccccc1 | -1.8 | x | x | x | x | x
N#CC1=C(N)Oc2cc(O)c(C=Nc3ccccc3)cc2C1c1ccccc1 (stereo not drawn) | u | 26.9 | -16.3 | 34.2 | 4.7 | x
Cc1ccc(OCC(=O)c2cc(C)n(CC(F)(F)F)c2C)c([N+](=O)[O-])n1 | 19.8* | 17.4 | -2.9 | 9.4 | 22.5 | >50
O=C(c1cc2ccccc2oc1=O)N1CCN(CCc2ccccc2)CC1 | 33.2* | 50.0 | -3.2 | 77.0* | -3.2 | 7.34*
COc1ccccc1N1CCN(S(=O)(=O)CCNC(=O)C23CC4CC(CC(C4)C2)C3)CC1 | 0.3 | x | x | x | x | x
CCC(=O)NCCNc1nc2cc(C)c(C)cc2cc1C#N | 33.7* | 10.4 | 3.0 | 46.8 | 5.6 | 14.4*
CCC1(C(=O)OC)NC(c2cccc(F)c2)C2C(=O)N(C)C(=O)C21 (stereo not drawn) | 20.3* | x | 3.0 | x | -0.8 | >50
CCOC(=O)c1ccc(CNC(=O)CSc2nnc(-c3ccncc3)o2)cc1 | 25.9* | 2.0 | 5.9 | -4.9 | -1.9 | >50
C#CCOc1ccc(C2C3=C(CC(C)(C)CC3=O)N(CC(=O)O)C3=C2C(=O)CC(C)(C)C3)cc1OC | 21.7* | x | x | x | x | 39.4*
N=C(N)SCc1nc2ccccc2c(=O)n1-c1ccccc1Cl | 26.1* | 0.4 | -0.8 | 0.5 | 0.7 | >50
O=C(Nc1ccc(OC(F)(F)F)cc1)c1ccc2nc[nH]c2c1 | 20.1* | x | x | x | x | >50
Brc1ccc2c(c1)OCCOCCOCCOCCOCCOCCO2 | -2.2 | -0.8 | -1.8 | -1.4 | -1.4 | x
CCOC(=O)N1CCC(NC(=O)CCC(=O)N2CCOc3ccc(Cl)cc32)CC1 | 0.9 | -1.2 | -4.7 | 3.2 | 32.8 | x
COc1ccc(C2NC(C(=O)O)Cc3c2[nH]c2ccccc32)cc1CN1CCN(c2ccc(F)cc2)CC1 (stereo not drawn) | 23.6* | 7.8 | -7.6 | 38.0 | 14.3 | 8.57*
COc1cc(/C=C(\C#N)C(=O)Nc2cccc3ncccc23)cc(OC)c1OC | 36.3* | 41.9 | -13.0 | 53.7 | 2.7 | >50
Cc1ccc2nc(NCC(=O)O)nc(-c3ccccc3)c2c1 | 22.2* | 22.6 | -6.7 | -13.8 | 13.6 | 47.9*
Cc1cc(=O)n2nc(N3CCCC3C(=O)Nc3cccc(F)c3)sc2n1 (stereo not drawn) | -1.1 | x | x | x | x | x
SMILES | RanGTP-Impb inh | Runt-CBFb FRET | Tb hexokinase | Runt-SMMHC FRET | Hck-Nef inh | YIC counter
COc1ccccc1N/N=C/c1c(CO)cnc(C)c1O | 1.9 | -1.2 | -14.3 | 6.8 | 2.5 | x
Cc1cccc2cc(C#N)c(NCCCn3ccnc3)nc12 | 34.8* | 33.4 | 8.7 | 85.6* | 24.5 | 20.2*
O=C(Cn1c(=O)oc2ccccc21)Nc1nc(-c2ccccc2)cs1 | -2.2 | 0.7 | 1.2 | -2.5 | -0.9 | x
Cc1cnc(C(=O)Nc2ccc(S(=O)(=O)N(C(C)C)C(C)C)cc2)cn1 | 19.7* | x | x | x | x | >50
O=C(CSc1n[nH]c(-c2ccco2)n1)Nc1ccccc1Cl | -4.9 | x | x | x | x | x
COc1ccc(C(=O)Oc2c(CN3CCOCC3)cc(Cl)c3cccnc23)cc1 | 25.2* | 3.6 | -2.9 | 1.8 | -0.7 | >50
CC1(NC(=O)CCc2nc3ccccc3c(=O)[nH]2)CCS(=O)(=O)C1 (stereo not drawn) | 4.5 | x | x | x | x | x
COc1cc2sc3ccc(C#CC4(O)CCCCC4)cc3c(=O)c2cc1OC | 31.6* | x | x | x | x | 25.9*
CC(=O)Nc1ccc(/C=C/c2nc3ccccc3[nH]c2=O)cc1 | -17.3 | x | x | x | x | x
O=C(O)c1ccc(Nc2nc(-c3ccccc3)nc3ccccc23)cc1 | -0.7 | x | x | x | x | x
CSc1nsc2nc(=O)c(/C=C3\C=Nc4ccccc43)c(N)n12 | 26.2* | 13.5 | -3.3 | 51.1* | -0.4 | 28.2*
N#CC1=C(N)SC(N)=C(C#N)C1c1cccc(Oc2ccccc2)c1 | 24.2* | 39.4 | -4.5 | 78.2* | 5.4 | >50
Cn1c(=O)c2[nH]c(N3CCN(c4ccccn4)CC3)nc2n(C)c1=O | 0.5 | 4.5 | -2.2 | -0.3 | 20.0 | x
Cc1cccc2cc(C#N)c(NCCNC(=O)COc3ccccc3)nc12 | 19.9* | 10.7 | 0.9 | 0.4 | 22.9 | 27*
CCOc1ccc(C(=O)NCC(=O)N2CCc3ccccc3C2)cc1OCC | -0.4 | 1.1 | -1.7 | -0.3 | 17.1 | x
Cc1ccc(C(=O)Nc2cccc(-c3nc4ncccc4o3)c2)cc1 | -2.2 | 3.5 | -3.7 | 0.7 | 15.6 | x
Cc1cccn2c(=O)c3cc(S(=O)(=O)c4ccc(Br)cc4)c(=N)n(C4CCCC4)c3nc12 | 2.6 | x | x | x | x | x
COc1cc(OC)cc(C(=O)NN2CCOCC2)c1 | 1.1 | x | x | x | x | x
CCc1ccc(CN2CCC(Oc3ccc(C(=O)N4CCCC4)cc3)CC2)cc1 | 3.8 | x | x | x | x | x
COc1ccc2c(c1)O/C(=C\c1ccco1)C2=O | 20.8* | 13.6 | -28.8 | 61.2* | 26.9 | 18.8*
Cc1cc(C(=O)N/N=C2\CC(=O)CC(C)(C)C2)n[nH]1 | 16.2* | -0.6 | -13.5 | -8.6 | -1.9 | >50
CC(OC(=O)Cn1nnc2ccccc21)C(=O)NC1CCCC1 (stereo not drawn) | 3.3 | x | x | x | x | x
C=CCn1c(C)c(C(C)=O)c(N2CCN(C(c3ccccc3)c3ccccc3)CC2)nc1=S | 29.8* | 1.3 | -4.1 | -1.4 | -0.3 | >50
O=C(COc1ccc(Cl)cc1)NCCNc1ccc([N+](=O)[O-])cc1 | 2.6 | x | x | x | x | x
COCCCNc1nc2c(c(=O)n(Cc3ccc(F)cc3)c(=O)n2C)n1C | 1.1 | x | x | x | x | x
CCC1CN(C(=O)N2CCC(C(=O)NCCc3ccc(OC)cc3OC)CC2)c2ccccc2O1 (stereo not drawn) | -1.0 | x | x | x | x | x
O=C(NCc1ccc(OC(F)(F)F)cc1)C1CC(c2ccccc2C(F)(F)F)=NO1 (stereo not drawn) | 6.9 | -2.9 | -8.1 | -1.5 | 20.8 | x
CCOc1ccc(NS(=O)(=O)c2ccc3c(c2)CCN3C(=O)CCC(=O)O)cc1 | 28.0* | -0.7 | -13.2 | -2.8 | -0.1 | >50
CN1CCCN(Cc2cccc3ccccc23)CC1 | 21.7* | x | x | x | x | >50
COc1ccc(CCNC(=O)Cc2ccsc2)cc1 | -1.0 | x | x | x | x | x
